In ChEMBL document CHEMBL4024751, “Hit-to-Lead Optimization and Discovery of 5-((5-([1,1'-Biphenyl]-4-yl)-6-chloro-1H-benzo[d]imidazol-2-yl)oxy)-2-methylbenzoic Acid (MK-3903): A Novel Class of Benzimidazole-Based Activators of AMP-Activated Protein Kinase” (J Med Chem, 2017):

How the values were obtained:
AMPK alpha2/beta1/gamma1 = AMPK alpha2/beta1/gamma1 (Homo sapiens, UniProt P54619+P54646+Q9Y478); assay: (§1) Agonist activity at human recombinant phosphorylated AMPK complex 7 alpha2/beta1/gamma1 expressed in baculovirus infected Sf21 cells assessed as phosphorylation of 5-FAM-labeled SAMS substrate preincubated for 30 mins in presence of AMPK activator followed by substrate addition measured after 60 mins
Procedure, shortened: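 Recombinant phosphorylated human AMPK complex; agonist tested as a 10-point titration up to 50 μM (∼2 nM to 50 μM in some series, ∼0.8 nM to 16 μM in others). EC50 is the average of at least two experiments. Percent maximum activation is the highest activation seen over the titration range, or the level at 50 μM.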

[1] = target: T1, AMPK alpha2/beta1/gamma1 (Homo sapiens) (UniProt P54646+P54619+Q9Y478); assay: as §1, with “SAMS substrate at 0.0008 to 16 uM preincubated for” for “SAMS substrate preincubated for”, “60 mins relative to AMP” for “60 mins”
Procedure, shortened: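 Recombinant human pAMPK7 was titrated at 10 points over about 0.8 nM to 16 μM. EC50 is the average of at least two experiments. Percent maximum activation is the highest activation seen within that range.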

[2] = target: T1, AMPK alpha2/beta1/gamma1 (Homo sapiens); assay: as §1, with “SAMS substrate at 50 uM preincubated for” for “SAMS substrate preincubated for”, “60 mins relative to AMP” for “60 mins”
Procedure, shortened: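 Activation of pAMPK7 is reported as percent activation at 50 μM, taken from 10-point titrations and averaged over at least two experiments.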

[3] = target: T1, AMPK alpha2/beta1/gamma1 (Homo sapiens); assay: as §1, with “SAMS substrate at 0.002 to 50 uM preincubated for” for “SAMS substrate preincubated for”, “60 mins relative to AMP” for “60 mins”
Procedure, shortened: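 Recombinant human pAMPK complexes were titrated at 10 points over about 2 nM to 50 μM. EC50 is the average of at least two experiments. %max is the highest activation seen within that range.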

Mus musculus [4] = assay: In vivo agonist activity at AMPK C57BL/6 mouse assessed as inhibition of de novo lipogenesis at 100 mg/kg, po administered via gavage; assay type: functional; details: C57BL/6, po
Mus musculus [5] = assay: In vivo agonist activity at AMPK in C57BL/6 mouse assessed as inhibition of de novo lipogenesis at 30 mg/kg, ip; assay type: functional; details: C57BL/6, ip
[6] = Plasma clearance in C57BL/6 mouse by LC-MS/MS analysis; assay type: ADME
Procedure, shortened: (§2)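 C57BL/6 mice were dosed 2 mg/kg IV and 10 mg/kg PO. Reported parameters: plasma clearance, Vdss, terminal t1/2, Cmax, tmax and oral bioavailability F. AUCN is the plasma AUC after PO dosing normalized to dose.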

[7] = Terminal half life in C57BL/6 mouse by LC-MS/MS analysis; assay type: ADME; details: in vivo, read-out: beta t1/2 (converted); procedure, shortened: as §2
[8] = Oral bioavailability in C57BL/6 mouse by LC-MS/MS analysis; assay type: ADME, organism-based; details: in vivo; procedure, shortened: as §2
[9] = Volume of distribution at steady state in C57BL/6 mouse by LC-MS/MS analysis; assay type: ADME; details: in vivo, read-out: Vdss; procedure, shortened: as §2
Mus musculus [10] = assay: Dose normalized AUC in po dosed C57BL/6 mouse administered via gavage by LC-MS/MS analysis; assay type: ADME, organism-based; details: in vivo; procedure, shortened: as §2
[11] = Plasma clearance in BCRP knockout mouse by LC-MS/MS analysis; assay type: ADME
[12] = Terminal half life in BCRP knockout mouse by LC-MS/MS analysis; assay type: ADME; details: in vivo, read-out: beta t1/2 (converted)
[13] = Oral bioavailability in BCRP knockout mouse by LC-MS/MS analysis; assay type: ADME, organism-based; details: in vivo
[14] = Volume of distribution at steady state in BCRP knockout mouse by LC-MS/MS analysis; assay type: ADME; details: in vivo, read-out: Vdss
Mus musculus [15] = assay: Dose normalized AUC in BCRP knockout mouse administered through oral gavage by LC-MS/MS analysis; assay type: ADME; details: in vivo
[16] = Apparent permeability of compound in pig LLC-PK1 cells by HPLC analysis; assay type: ADME, cell-based, Sus scrofa; details: llc-pk1
Procedure, shortened: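 LLC-PK1 monolayer on polycarbonate filter. Compound in HBSS added to the apical or basolateral side. Both sides sampled at end of incubation and quantified by HPLC. Papp is the mean of A→B and B→A values.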

T1 sequence (P54619 whole entry partner): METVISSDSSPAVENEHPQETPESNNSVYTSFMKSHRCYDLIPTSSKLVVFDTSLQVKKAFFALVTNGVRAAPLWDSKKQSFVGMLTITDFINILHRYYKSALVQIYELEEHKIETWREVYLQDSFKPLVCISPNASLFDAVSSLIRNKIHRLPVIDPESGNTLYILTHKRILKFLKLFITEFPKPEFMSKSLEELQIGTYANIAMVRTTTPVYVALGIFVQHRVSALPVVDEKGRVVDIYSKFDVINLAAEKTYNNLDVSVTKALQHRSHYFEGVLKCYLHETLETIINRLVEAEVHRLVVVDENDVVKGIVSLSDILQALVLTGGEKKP
T1 sequence (P54646 whole entry): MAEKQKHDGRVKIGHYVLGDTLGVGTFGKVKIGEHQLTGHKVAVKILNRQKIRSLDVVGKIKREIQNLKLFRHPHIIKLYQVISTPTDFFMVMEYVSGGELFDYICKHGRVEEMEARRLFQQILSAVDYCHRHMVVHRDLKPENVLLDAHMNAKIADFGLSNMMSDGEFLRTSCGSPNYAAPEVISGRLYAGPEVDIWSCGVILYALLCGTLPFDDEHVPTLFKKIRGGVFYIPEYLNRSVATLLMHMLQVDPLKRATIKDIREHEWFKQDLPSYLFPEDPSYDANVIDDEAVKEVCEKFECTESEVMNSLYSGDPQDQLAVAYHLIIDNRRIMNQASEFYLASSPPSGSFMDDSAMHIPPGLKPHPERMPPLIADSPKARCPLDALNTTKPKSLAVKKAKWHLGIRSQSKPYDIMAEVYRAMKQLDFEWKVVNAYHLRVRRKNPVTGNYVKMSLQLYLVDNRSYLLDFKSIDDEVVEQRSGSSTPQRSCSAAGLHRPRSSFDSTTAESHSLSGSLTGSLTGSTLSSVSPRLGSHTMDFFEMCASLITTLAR
T1 sequence (Q9Y478 2-270 partner limits assumed): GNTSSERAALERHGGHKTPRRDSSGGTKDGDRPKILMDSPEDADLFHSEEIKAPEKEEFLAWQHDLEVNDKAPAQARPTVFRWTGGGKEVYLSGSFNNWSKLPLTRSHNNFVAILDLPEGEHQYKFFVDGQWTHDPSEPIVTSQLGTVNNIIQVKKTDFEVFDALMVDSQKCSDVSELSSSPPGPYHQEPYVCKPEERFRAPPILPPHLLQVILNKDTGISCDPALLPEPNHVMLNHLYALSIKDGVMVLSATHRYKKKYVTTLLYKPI
Sequence of AMPK alpha2/beta1/gamma1 (P54646 whole entry): as the sequence (P54646 whole entry) above
Sequence of AMPK alpha2/beta1/gamma1 (P54619 whole entry): as the sequence (P54619 whole entry partner) above
Sequence of AMPK alpha2/beta1/gamma1 (Q9Y478 whole entry): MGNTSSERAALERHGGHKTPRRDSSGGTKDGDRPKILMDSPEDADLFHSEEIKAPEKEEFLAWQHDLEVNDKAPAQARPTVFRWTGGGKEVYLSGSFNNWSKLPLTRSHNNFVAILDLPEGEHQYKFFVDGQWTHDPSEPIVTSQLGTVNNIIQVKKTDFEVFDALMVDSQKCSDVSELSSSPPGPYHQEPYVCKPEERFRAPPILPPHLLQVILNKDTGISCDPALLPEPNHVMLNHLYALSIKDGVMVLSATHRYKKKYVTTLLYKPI

Row | EC50 (AMPK alpha2/beta1/gamma1) [nM] | %max [2] [%] | Structure (SMILES) | other results
1 | 2 |  | Cc1ccc(Oc2nc3cc(-c4ccc5c(ccn5C)c4)c(Cl)cc3[nH]2)cc1C(=O)O | %max [1]: 340%
2 | 15 |  | O=C(O)c1cc(Oc2nc3cc(C#Cc4ccccc4)c(Cl)cc3[nH]2)ccc1Cl | %max [1]: 250%
3 | 36000 | 78 | O=C(O)CCc1nc2cc(Cl)c(Cl)cc2[nH]1 | 
4 | 32 |  | O=C(O)c1cc(Oc2nc3cc(-c4ccc(-c5ccccc5)cc4)c(Cl)cc3[nH]2)ccc1Cl | %max [1]: 310%
5 |  | 19 | Cc1cc2nc(CCC(=O)O)[nH]c2cc1C | 
6 | 29 |  | O=C(O)c1cccc(Sc2nc3cc(-c4ccc(-c5ccccc5O)cc4)c(Cl)cc3[nH]2)c1 | %max [3]: 100%
7 | 11 |  | Cc1ccc(Oc2nc3cc(-c4ccc(-c5ccn[nH]5)cc4)c(Cl)cc3[nH]2)cc1C(=O)O | %max [1]: 260%
8 | 6000 | 130 | O=C(O)CCc1nc2cc(Cl)c(-c3ccc(-c4ccccc4)cc3)cc2[nH]1 | 
9 | 8100 | 130 | O=C(O)c1ccccc1Sc1nc2cc(Cl)c(Cl)cc2[nH]1 | 
10 | 200 |  | O=C(O)CSc1nc2cc(C#Cc3ccccc3)c(Cl)cc2[nH]1 | %max [3]: 320%
11 | 150 |  | O=C(O)CSc1nc2cc(-c3ccc(-c4ccccc4)cc3)c(Cl)cc2[nH]1 | inhibition in vivo at 100 mg/kg (Mus musculus [4]): 20%; %max [3]: 260%; inhibition in vivo at 30 mg/kg (Mus musculus [5]): 40%; clearance [6]: 60 mL/min/kg; half-life [7]: 2.8 h; bioavailability [8]: 7%; Vd [9]: 6.7 L/kg; AUC/dose (Mus musculus [10]): 0.05 µM·kg·h/mg; clearance [11]: 2.9 mL/min/kg; half-life [12]: 10.8 h; bioavailability [13]: 77%; Vd [14]: 2.6 L/kg; AUC/dose (Mus musculus [15]): 11.4 µM·kg·h/mg; Papp [16]: Permeable

More lines, now with the values behind:

Row | Structure (SMILES) | EC50 (AMPK alpha2/beta1/gamma1) [nM] | %max [2] [%] | other results
12 | O=C(O)c1cccc(Oc2nc3cc(-c4ccc(-c5ccccc5)cc4)c(Cl)cc3[nH]2)c1 | 61 |  | %max [1]: 260%
13 | O=C(O)Cc1cccc(Sc2nc3cc(Cl)c(Cl)cc3[nH]2)c1 | 2900 | 140 | 
14 | O=C(O)CC[S+]([O-])c1nc2cc(Cl)c(Cl)cc2[nH]1 (configuration not stated) |  | 15 | 
15 | Cc1ccc(Oc2nc3cc(-c4ccc(-c5ccccc5O)cc4)c(Cl)cc3[nH]2)cc1C(=O)O | 3 |  | %max [1]: 230%
16 | Cc1ccc(Oc2nc3cc(C#Cc4ccccc4)c(Cl)cc3[nH]2)cc1C(=O)O | 7 |  | %max [1]: 240%
17 | COc1ccc2[nH]c(CCC(=O)O)nc2c1 |  | 14 | 
18 | O=C(O)CCc1nc2cc(Cl)c(Br)cc2[nH]1 |  | 44 | 
19 | O=C(O)CCc1nc2cc(Cl)ccc2[nH]1 |  | 41 | 
20 | O=C(O)c1ccc(Sc2nc3cc(Cl)c(Cl)cc3[nH]2)cc1 |  | 35 | 
21 | O=C(O)c1ccccc1-c1nc2cc(Cl)c(Cl)cc2[nH]1 |  | 6 | 
22 | O=C(O)c1cccc(Sc2nc3cc(-c4ccc(-c5ccccc5)cc4)c(Cl)cc3[nH]2)c1 | 800 |  | %max [3]: 200%
23 | O=C(O)CCSc1nc2cc(Cl)c(Cl)cc2[nH]1 | 8500 | 130 | 
24 | O=C(O)c1csc(Sc2nc3cc(Cl)c(Cl)cc3[nH]2)n1 | 2600 | 76 | 
25 | O=C(O)c1cccc(-c2nc3cc(Cl)c(Cl)cc3[nH]2)c1 |  | 10 | 
26 | O=C(O)CCc1nc2cc(Cl)c(-c3ccccc3)cc2[nH]1 | 8000 | 130 | 
27 | O=C(O)CSc1nc2cc(Cl)c(Cl)cc2[nH]1 | 4000 | 130 | 
28 | O=C(O)c1cccc(Sc2nc3cc(Cl)c(Cl)cc3[nH]2)c1 | 7400 | 150 | 
29 | O=C(O)CCc1nc2ccccc2[nH]1 |  | 14 | 
